This sample holds only a part of the variants without activity.
B1: tRNA (parent)
chain: GUUCCGUUGGCGUAAUGGUAACGCGUCUCCCUCCUAAGGAGAAGACUGCGGGUUCGAGUCCCGUACGGAACG

Variants of: B1
Test: yeast fitness relative to wild type (ratio to wild type); higher = fitter; tRNA-Arg(CCU), competitive growth, 37 C, YPD
In short: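 Genotype frequency changes were the basis for Darwinian fitness relative to wild type. The frequencies came from 100-nucleotide paired-end sequencing of gene amplicons from the start population and each end population of pooled yeast strains with tRNA-Arg(CCU) gene variants at the native locus. Competition ran in YPD at 37°C for 24 hours in six replicates, genotypes needed ≥ 100 starting reads, and estimates < 0.5 were set to 0.5.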

Variant	yeast fitness
GUUCCGUUGGCGUAAUGGUAACGCGUCUACCCCCUAAGGAGAAGACUGAGGGUUCGAGUCCCGUACGGAACG	≤ 0.5
GUUCCGUUGGCGUAAUGGUAACGCGUCUACCCCCUAAGGAGUAGACUGCGGGUUCGAGUCCCGUAAGGCACG	≤ 0.5
GUUCCGUUGGCGUAAUGGUAACGCGUCUACCUCCGAAGGAGAAGACUGCGGGUUGGAGUCCCGUACGACACG	≤ 0.5
GUUCCGUUGGCGUAAUGGUAACGCGUCUACCUCCUAAGGAGAAGACUGGGGGUUCGAGUCCCGUACGGAACG	0.623
GUUCCGUUGGCGUAAUGGUAACGCGUCUACCUCCCAAGGAGAAGACUGCAGGUUCGAGUCCCGUACGGAACG	≤ 0.5
GUUCCGUUGGCGUAAUGGUAACGCGUCUACGUCCUAAGGAGAAGACUGCGCGUUCGAGUCCGGUACGGAACG	≤ 0.5
GUUCCGUUGGCGUAAUGGUAACGCGUCUACCACCUAAGGAGAAGCCUGCGGGUUCGAGUCCCGUCCGGAACG	0.651
GUUCCGUUGGCGUAAUGGUAACGCGUCUACCUCCUAAGCAGAAGACUGCGGGUUCGAGUCCCGUACGGAACG	0.817
GUUCCGUUGGCGUAAUGGUAACGCGUCUACCUCCUAAGCAGAAGACUGCGGGUUCGGGUCUCGUAUGGAACG	0.561
GUUCCGUUGGCGUAAUGGUAACGCGUCUACCCCCAAAGGAGAAGACUGCGGGUUCGAGUCCCGUACGGAACG	≤ 0.5
GUUCCGUUGGCGUAAUGGUAACGCGUCUACCUCCCAAGGUGAAGACUGCGGGUUCGAGUCCCGUACGGAACG	0.639
GUUCCGUUGGCGUAAUGGUAACGCGUCUACCCCCUAAGGAGUAGACUGCGGGUUCGAGUCCCGUACAGAACG	0.522
GUUCCGUUGGCGUAAUGGUAACGCGUCUACCUCCUAAGGAGAAGACUGCGGGUUCGAGUCGCGUACCAAACG	≤ 0.5
GUUCCGUUGGCGUAAUGGUAACGCGUCUACCUCCUAAGGAGAAGACAGCGGGUUCGAGUCCCGUACGCAACG	≤ 0.5
GUUCCGUUGGCGUAAUGGUAACGCGUCUACCUCCUAAGGAGAAGAAUGCGGGUUCGAGUCCCGUACGGAGCG	≤ 0.5
GUUCCGUUGGCGUAAUGGUAACGCGUCUACCUCCAAAGGAGAAGACUGCGGGUUCGAGUCCCGUACGGAUCG	0.716
GUUCCGUUGGCGUAAUGGUAACGCGUCUACCUCUUUAGGAGAAGACUGCGGGUUCGAGUCUCGUACUGAACG	≤ 0.5
GUUCCGUUGGCGUAAUGGUAACGCGUCUACGUCCUAAGGAGAAGACUGCGGGUUAGAAUCCCGUACGGAACG	0.568
GUUCCGUUGGCGUAAUGGUAACGCGUCUACAUCCUAAGGCGAAAACUGCGGGUUCGAGACCCGUACGGAACG	0.682

Variant	yeast fitness
GUUCCGUUGGCGUAAUGGUAACGCGUCUACCUCCUAAGGAGAAGACUGCGGGUUCGAGUCCUGCACGGAACG	0.554
GUUCCGUUGGCGUAAUGGUAACGCGUCUACGUCCUAAGAAGAAGACUCCGGGUUCGAGUCCCGUACGGAACG	≤ 0.5
GUUCCGUUGGCGUAAUGGUAACGCGUCUACCUCCUAAGGAGAAGAUUGCGGGUUCGGGUCCCGUACGGAACG	≤ 0.5
GUUCCGUUGGCGUAAUGGUAACGCGUCUACCUCCUAAGGAGAAGACUCCGGGUUCGAGUCCCGUACGGAGCG	0.54
GUUCCGUUGGCGUAAUGGUAACGCGUCUACCUCCUAAGGAGAAGACUACAGGUUCGAGUCCCGUAUGGAACG	≤ 0.5
GUUCCGUUGGCGUAAUGGUAACGCGUCUAUCUCCUAAGGAGAAGACUGCGGGUUCGAGUCCCGCACGGAACG	≤ 0.5
GUUCCGUUGGCGUAAUGGUAACGCGUCUACCUCCUAAGGAGAAGACUGCGGGUUCGAAUCCCGUACGGAACG	0.653
GUUCCGUUGGCGUAAUGGUAACGCGUCUACCUCCAAAGGAGAAGACUGCGGGUUCGAGUCCCGUACCGAACG	≤ 0.5
GUUCCGUUGGCGUAAUGGUAACGCGUCUACCUCCUAAGGAGAAGACUGCGAGUUCGAGUCCCGUACGGAACG	0.544
GUUCCGUUGGCGUAAUGGUAACGCGUCUACCUCCUAAGGAGAAGACUGCGCGUUCGAGUCCCGUACGGAACG	≤ 0.5
GUUCCGUUGGCGUAAUGGUAACGCGUCUACCUCCUAAAGAGAAGACUGCGGGUUCGAGUCCCGUACGGAACG	0.764
GUUCCGUUGGCGUAAUGGUAACGCGUCUACCUGCUAGGGAGAAGACUGUGGGUUCGAGUCCCGUAUGGAACG	≤ 0.5
GUUCCGUUGGCGUAAUGGUAACGCGUCUACCUCCUAAGGAGAAGACUGCGGCUUCGAGUCCCGUACGAAACG	≤ 0.5
GUUCCGUUGGCGUAAUGGUAACGCGUCUACCUCCUAAGGAGAAGACUGCGGGUUCGAGUCGCGUACGGAUCG	≤ 0.5
GUUCCGUUGGCGUAAUGGUAACGCGUCUACCUCCUAAGGAGAAGACUGCGGGUUCGAGUCGCGUAUGGUACG	≤ 0.5
GUUCCGUUGGCGUAAUGGUAACGCGUCUACCUGCUAAGGAGAAGACUGCGGGUUCGAGUCUCGUACGGAACG	0.619
GUUCCGUUGGCGUAAUGGUAACGCGUCUACCUCCUAAGGAGAAGACUGCGGGUUCCAGUCACGUACGGAACG	≤ 0.5
GUUCCGUUGGCGUAAUGGUAACGCGUCUAUCUCCUAAGGAGAAGACCGCGGGUUCGAGUCCCGCACGGAACG	≤ 0.5
